Source: ChEMBL document CHEMBL1944633, “A new generation of radiofluorinated pyrimidine-2,4,6-triones as MMP-targeted radiotracers for positron emission tomography” (J Med Chem, 2012)

What was measured:
Neutrophil collagenase = Neutrophil collagenase (Homo sapiens, UniProt P22894); test: Inhibition of MMP8 using (7-methoxycoumarin-4-yl)acetyl-Pro-Leu-Gly-Leu-(3-(2,4-dinitrophenyl)-L-2,3-diaminopropionyl)Ala-Arg-NH2 as substrate preincubated for 30 mins measured after 10 mins by fluorescence analysis
Method in brief: (§1)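 Activated enzyme at 2 nM preincubated with inhibitor (10 pM to 1 mM) for 30 min at 37 °C in 50 mM Tris-HCl pH 7.5, 0.2 M NaCl, 5 mM CaCl2, 20 μM ZnSO4, 0.05% Brij 35. Fluorogenic peptide substrate added (10 μL of 50 μM stock to 90 μL mix). Fluorescence read at ex 330/em 390 nm. Rates taken from initial 10 min; IC50 by nonlinear regression of rate versus concentration.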

[1] = Octanol-water partition coefficient, log D of the compound at pH 7.4 by gamma counter; type: physicochemical
Method in brief: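 About 20 kBq radioligand shaken 1 min at room temperature in equal volumes (0.5 mL) of PBS pH 7.4 and 1-octanol. Phases separated by centrifugation (3000 rpm, 2 min). Three 100 μL samples per layer gamma-counted. log D7.4 = log(cpm octanol/cpm PBS). Two independent experiments in triplicate, mean ± standard deviation.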

Collagenase 3 = Collagenase 3 (Homo sapiens, UniProt P45452); test: Inhibition of MMP13 using (7-methoxycoumarin-4-yl)acetyl-Pro-Leu-Gly-Leu-(3-(2,4-dinitrophenyl)-L-2,3-diaminopropionyl)Ala-Arg-NH2 as substrate preincubated for 30 mins measured after 10 mins by fluorescence analysis; method in brief: as §1
[2] = molecular target: 72 kDa type IV collagenase (Homo sapiens, UniProt P08253); test: Inhibition of MMP2 using (7-methoxycoumarin-4-yl)acetyl-Pro-Leu-Gly-Leu-(3-(2,4-dinitrophenyl)-L-2,3-diaminopropionyl)Ala-Arg-NH2 as substrate preincubated for 30 mins measured after 10 mins by fluorescence analysis
Method in brief: (§2)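 Activated enzyme at 2 nM preincubated with inhibitor (10 pM to 1 mM) for 30 min at 37 °C in 50 mM Tris-HCl pH 7.5, 0.2 M NaCl, 5 mM CaCl2, 20 μM ZnSO4, 0.05% Brij 35. Fluorogenic peptide substrate added (10 μL of 50 μM stock to 90 μL mix).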

[3] = molecular target: Matrix metalloproteinase-9 (Homo sapiens, UniProt P14780); test: Inhibition of MMP9 using (7-methoxycoumarin-4-yl)acetyl-Pro-Leu-Gly-Leu-(3-(2,4-dinitrophenyl)-L-2,3-diaminopropionyl)Ala-Arg-NH2 as substrate preincubated for 30 mins measured after 10 mins by fluorescence analysis; method in brief: as §2
Kidney = test: Drug uptake in BALB/c mouse kidney at 5 to 8 MBq measured after 60 mins by CT scanning; type: ADME; conditions: in vivo, 1 h
Method in brief: (§3)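 Balb/c mice (19–27 g) under isoflurane (1.5%/0.3 L/min) on a heating pad, tail-vein catheter. 5–8 MBq radiotracer in 100 μL with 150 μL saline flush, injected iv 30 s after scan start. Dynamic list-mode small-animal PET for 60 min, iterative resolution-recovery reconstruction. CT acquired afterwards (80 μm). CT-guided volumes of interest gave time–activity curves as %ID.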

Lung = test: Drug uptake in BALB/c mouse lung at 5 to 8 MBq measured after 60 mins by CT scanning; type: ADME; conditions: in vivo, 1 h; method in brief: as §3
Heart = test: Drug uptake in BALB/c mouse heart at 5 to 8 MBq measured after 60 mins by CT scanning; type: ADME, tissue-based; conditions: in vivo, 1 h; method in brief: as §3
Brain = test: Drug uptake in BALB/c mouse brain at 5 to 8 MBq measured after 60 mins by CT scanning; type: ADME, tissue-based; conditions: in vivo, 1 h; method in brief: as §3
[4] = Drug uptake in BALB/c mouse skeleton at 5 to 8 MBq measured after 60 mins by CT scanning; type: ADME; conditions: in vivo, 1 h; method in brief: as §3
Liver [5] = test: Drug uptake in BALB/c mouse liver at 5 to 8 MBq measured after 10 to 15 mins post injection by CT scanning; type: ADME; conditions: in vivo
Serum = test: Stability of the compound in human serum at 5MBq measured up to 120 mins by HPLC analysis; type: ADME, cell-free; conditions: 2 h
Method in brief: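 PBS-formulated radioligand (20 μL, 5 MBq) added to 200 μL human serum at 37 °C. 20 μL aliquots taken at 10, 20, 30, 60, 90 and 120 min and quenched in methanol/CH2Cl2 (1:1, 100 μL). Samples centrifuged 2 min; organic layer analysed by radio-HPLC (10–90% CH3CN/water, 0.1% TFA gradient).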

[6] = Drug uptake in BALB/c mouse gallbladder at 5 to 8 MBq measured after 60 mins by CT scanning; type: ADME, Gall bladder; conditions: in vivo, 1 h; method in brief: as §3
[7] = Drug uptake in BALB/c mouse urinary bladder at 5 to 8 MBq measured after 60 mins by CT scanning; type: ADME, tissue-based; conditions: in vivo, 1 h; method in brief: as §3
Liver [8] = test: Drug uptake in BALB/c mouse liver at 5 to 8 MBq measured after 90 to 120 mins post injection by CT scanning; type: ADME; conditions: in vivo
Intestine = test: Drug uptake in BALB/c mouse intestine at 5 to 8 MBq measured after 60 mins by CT scanning; type: ADME, tissue-based; conditions: in vivo, 1 h; method in brief: as §3
Liver [9] = test: Drug uptake in BALB/c mouse liver at 5 to 8 MBq measured after 60 mins by CT scanning; type: ADME; conditions: in vivo, 1 h; method in brief: as §3

Sequence of Matrix metalloproteinase-9 (P14780 whole entry): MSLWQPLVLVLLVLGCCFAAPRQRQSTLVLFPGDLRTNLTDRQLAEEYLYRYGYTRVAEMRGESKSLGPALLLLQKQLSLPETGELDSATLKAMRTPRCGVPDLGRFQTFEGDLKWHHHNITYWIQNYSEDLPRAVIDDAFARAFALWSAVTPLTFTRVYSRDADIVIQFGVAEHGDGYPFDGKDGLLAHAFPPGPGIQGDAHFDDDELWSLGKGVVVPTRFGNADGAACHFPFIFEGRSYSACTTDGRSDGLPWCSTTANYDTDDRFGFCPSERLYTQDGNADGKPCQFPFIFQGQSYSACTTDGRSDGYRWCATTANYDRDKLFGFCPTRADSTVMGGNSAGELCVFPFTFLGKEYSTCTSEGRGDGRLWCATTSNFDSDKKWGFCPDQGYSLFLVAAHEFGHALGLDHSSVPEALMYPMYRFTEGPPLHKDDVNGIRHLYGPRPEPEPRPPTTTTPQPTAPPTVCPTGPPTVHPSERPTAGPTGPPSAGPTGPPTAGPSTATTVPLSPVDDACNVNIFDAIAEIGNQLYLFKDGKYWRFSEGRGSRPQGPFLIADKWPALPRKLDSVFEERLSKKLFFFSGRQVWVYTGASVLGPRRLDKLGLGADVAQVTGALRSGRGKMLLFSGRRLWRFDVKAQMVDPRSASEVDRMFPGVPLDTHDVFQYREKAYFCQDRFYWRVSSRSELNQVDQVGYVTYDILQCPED
Sequence of 72 kDa type IV collagenase (P08253 whole entry): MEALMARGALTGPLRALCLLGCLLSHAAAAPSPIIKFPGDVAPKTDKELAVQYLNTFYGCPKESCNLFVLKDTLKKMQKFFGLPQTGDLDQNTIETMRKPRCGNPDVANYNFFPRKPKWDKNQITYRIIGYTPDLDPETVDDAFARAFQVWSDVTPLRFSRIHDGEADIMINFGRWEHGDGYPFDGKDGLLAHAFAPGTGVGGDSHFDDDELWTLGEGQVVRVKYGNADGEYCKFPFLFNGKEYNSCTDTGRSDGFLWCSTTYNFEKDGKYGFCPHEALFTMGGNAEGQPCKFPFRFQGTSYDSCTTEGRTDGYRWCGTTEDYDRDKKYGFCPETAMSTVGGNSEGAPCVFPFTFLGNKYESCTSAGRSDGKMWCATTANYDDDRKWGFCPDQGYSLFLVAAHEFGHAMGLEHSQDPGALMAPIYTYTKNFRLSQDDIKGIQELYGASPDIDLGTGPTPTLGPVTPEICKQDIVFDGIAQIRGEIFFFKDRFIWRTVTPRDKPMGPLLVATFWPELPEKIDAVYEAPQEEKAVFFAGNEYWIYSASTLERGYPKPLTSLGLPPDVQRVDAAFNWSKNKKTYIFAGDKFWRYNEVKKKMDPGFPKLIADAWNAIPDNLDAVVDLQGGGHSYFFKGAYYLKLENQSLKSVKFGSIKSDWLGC
Sequence of Neutrophil collagenase (P22894 whole entry): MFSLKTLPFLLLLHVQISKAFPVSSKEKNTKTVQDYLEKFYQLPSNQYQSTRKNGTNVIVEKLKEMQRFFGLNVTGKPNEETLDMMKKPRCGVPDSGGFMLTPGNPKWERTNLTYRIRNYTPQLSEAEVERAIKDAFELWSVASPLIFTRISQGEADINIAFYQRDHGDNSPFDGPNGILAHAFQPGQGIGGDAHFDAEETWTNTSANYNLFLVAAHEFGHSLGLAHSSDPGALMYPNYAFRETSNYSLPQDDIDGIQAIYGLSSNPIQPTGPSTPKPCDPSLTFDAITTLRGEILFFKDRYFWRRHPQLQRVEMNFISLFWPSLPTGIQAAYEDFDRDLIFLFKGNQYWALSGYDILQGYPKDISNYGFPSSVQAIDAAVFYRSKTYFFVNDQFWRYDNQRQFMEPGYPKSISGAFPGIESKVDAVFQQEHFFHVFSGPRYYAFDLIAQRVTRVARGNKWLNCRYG

SMILES | IC50 (Neutrophil collagenase) [nM] | IC50 (Collagenase 3) [nM] | IC50 [2] [nM] | IC50 [3] [nM] | also measured
O=C1NC(=O)C(c2ccc(Oc3ccccc3)cc2)(N2CCN(CC[18F])CC2)C(=O)N1 | 138 | 645 | – | – | logD [1]: 2.15
O=C1NC(=O)C(c2ccc(Oc3ccccc3)cc2)(N2CCN(c3cccc(F)n3)CC2)C(=O)N1 | 129 | 48 | 203 | 9 | –
O=C1NC(=O)C(c2ccc(Oc3ccccc3)cc2)(N2CCN(CCOCCOCCOCCNC(=O)c3ccc(F)cc3)CC2)C(=O)N1 | 15 | 16 | 5 | 4 | –
O=C1NC(=O)C(NCc2cn(CCOCCOCCOCCF)nn2)(c2ccc(Oc3ccccc3)cc2)C(=O)N1 | 48 | 87 | 64 | 41 | –
O=C1NC(=O)C(NCc2cn(CCOCCOCCOCCOc3cccnc3F)nn2)(c2ccc(Oc3ccccc3)cc2)C(=O)N1 | 49 | 9 | 29 | 10 | –
O=C1NC(=O)C(c2ccc(Oc3ccccc3)cc2)(N2CCN(CCOCCOCCOCCOCc3cn(CCF)nn3)CC2)C(=O)N1 | 58 | 51 | 58 | 27 | –
O=C1NC(=O)C(c2ccc(Oc3ccccc3)cc2)(N2CCN(CCOCCOCCOCCOCCOCCOCCOCCOCc3cn(CCF)nn3)CC2)C(=O)N1 | 150 | 94 | 44 | 74 | –
O=C1NC(=O)C(c2ccc(Oc3ccccc3)cc2)(N2CCN(CCOCCOCCOCCOCc3cn(CCOCCOCCOCCOc4cccnc4F)nn3)CC2)C(=O)N1 | 107 | 605 | 202 | 56 | –
O=C1NC(=O)C(c2ccc(Oc3ccccc3)cc2)(N2CCN(CCOCCOCCOCCn3cc(COC(=O)c4ccc(F)cc4)nn3)CC2)C(=O)N1 | 27 | 7 | 22 | 23 | –
O=C1NC(=O)C(c2ccc(Oc3ccccc3)cc2)(N2CCN(CCOCCOCCOCCn3cc(CNS(=O)(=O)c4ccc(F)cc4)nn3)CC2)C(=O)N1 | 19 | 23 | 13 | 20 | –
CN(Cc1cn(CCOCCOCCOCCN2CCN(C3(c4ccc(Oc5ccccc5)cc4)C(=O)NC(=O)NC3=O)CC2)nn1)S(=O)(=O)c1ccc(F)cc1 | 15 | 21 | 12 | 7 | –
O=C1NC(=O)C(c2ccc(Oc3ccccc3)cc2)(N2CCN(CCOCCOCCOCCn3cc(CCCCOc4cccnc4F)nn3)CC2)C(=O)N1 | 116 | 40 | 52 | 60 | –
O=C1NC(=O)C(c2ccc(Oc3ccccc3)cc2)(N2CCN(CCOCCOCCOCCOCc3cn(CC[18F])nn3)CC2)C(=O)N1 | – | – | – | – | Drug uptake (Kidney): Active; Drug uptake (Lung): Not Active; Drug uptake (Heart): Not Active; Drug uptake (Brain): Not Active; Drug uptake [4]: Active; Drug uptake (Liver [5]): Active; Stability (Serum): Stable; logD [1]: 0.78; Drug uptake [6]: Active; Drug uptake [7]: Active; Drug uptake (Liver [8]): Active; Drug uptake (Intestine): Active; Drug uptake (Liver [9]): Active
O=C1NC(=O)C(c2ccc(-c3ccccc3)cc2)(N2CCN(c3ccc([N+](=O)[O-])cc3)CC2)C(=O)N1 | – | – | 23 | 7 | logD [1]: 2.15
